ABHD4 inh: ABHD4 (mouse) inhibition, primary FP screen | Q8VD66 | purified mABHD4, FP-Rh probe fluorescence polarization | inhibition, % at 8.92 µM | actives 0.54% (n = 370,000);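 active = inhibition exceeding the mean over every tested compound plus 3 SD, cut at about 30% in these data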
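Test system: mouse ABHD4 enzyme, wild type. Reagent: FP-Rh fluorescent activity-based probe, added after compound pre-incubation. Timing: pre-incubation 45 min, probe exposure 60 min, at 25 °C. Technique: FP readout, ex 525 nm / em 598 nm. Benchmarks: high control S159A mutant with DMSO, low control median of compound wells.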
HTRA1 inhibitor: HTRA1 (human) protease inhibition | inhibition, % at 5.96 µM | actives 0.5% (n = 340,000) | recombinant HTRA1, FP-rhodamine activity-based probe, fluorescence polarization | Q92743; in the data active = inhibition above about 36%
PRMT1 inh: inhibitors of human PRMT1; Q99873; recombinant PRMT1, activity-based probe fluorescence polarization; inhibition, % at 2.79 µM; actives 1.3% (n = 370,000);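 active = inhibition above about 21% made by adding two undisclosed values, limit read from the data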
Target sequence (Q99873 whole entry, looked up): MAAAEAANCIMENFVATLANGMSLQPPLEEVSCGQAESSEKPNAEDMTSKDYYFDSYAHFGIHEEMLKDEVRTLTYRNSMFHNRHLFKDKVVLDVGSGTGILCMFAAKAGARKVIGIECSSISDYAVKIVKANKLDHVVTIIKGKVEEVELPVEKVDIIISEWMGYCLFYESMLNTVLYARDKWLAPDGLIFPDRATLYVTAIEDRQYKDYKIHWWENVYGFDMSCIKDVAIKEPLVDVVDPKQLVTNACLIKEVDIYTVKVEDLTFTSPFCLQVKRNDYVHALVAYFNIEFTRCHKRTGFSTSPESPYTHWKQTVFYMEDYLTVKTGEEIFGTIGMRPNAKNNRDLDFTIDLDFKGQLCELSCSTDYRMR
rCAG binder: binds r(CAG) RNA repeats. actives 1.3% (n = 370,000). r(CAG) RNA repeat, TO-PRO-1 dye displacement fluorescence. inhibition, % at 3 µM;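 active = inhibition above the plate cutoff, the mean of all test compounds on that plate plus 3 SD, cut at about 35% in these data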;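 note: higher means more dye released from RNA so lower well fluorescence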
SIAE primary: blocks human sialic acid acetylesterase; inhibition, % at 9.66 µM; SIAE FP-Rh probe binding, fluorescence polarization; actives 0.69% (n = 370,000); Q9HAT2;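 active = inhibition above a cutoff: mean of compounds within the control limits plus 3 SD of those, cut at about 17% in these data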
TCR CD3 inh: inhibitors of human TCR-CD3 interaction; TAMRA-labeled TCR probe fluorescence, biochemical; inhibition, % at 9.4 µM; actives 0.37% (n = 360,000); in the data active = inhibition above about 19%;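 note: recombinant mutant TCR 2C K166C tagged with TAMRA read by polarization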
rCAG bind conf: r(CAG) RNA repeat binding, confirmation. shares compounds with rCAG binder. TO-PRO-1 dye displacement fluorescence. inhibition, % at 3 µM. actives 70% (n = 4,300);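 active = inhibition above a per-plate cutoff, the mean inhibition of sample wells plus 3 SD, cut at about 35% in these data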;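 note: loss of TO-PRO-1 fluorescence as compound displaces dye from 1x1 AA loop RNA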
dCAG dye counter: DNA CAG dye complex inhibition counter-screen. inhibition, % at 3 µM. AID 652068. actives 94% (n = 4,300). d(CAG) DNA oligo TO-PRO-1 dye displacement, fluorescence. shares compounds with rCAG binder;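 active = inhibition above its plate's cutoff, the mean test-well inhibition plus 3 SD, cut at about 4.8% in these data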;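 note: hits displace the dye from DNA and so lower well fluorescence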
DNA CAG DR: DNA CAG dye complex inhibition, dose response counter-screen | shares compounds with rCAG binder | DNA CAG/GTC duplex TO-PRO-1 dye displacement fluorescence | IC50, µM | actives 20% (n = 250) | AID 686960; in the data active = IC50 below about 10 µM
Large screens that a line does not name were inactive (follow-up assays come after a bar, where shown). Hits are enriched below; roughly 3.5% of the tested compounds scored in any of these assays.

O=C(O)CCn1cc(/C=C/C(=O)c2ccc(Cl)cc2)c(-c2ccc(Br)cc2)n1	rCAG binder 58.9 | rCAG bind conf 84.1 | dCAG dye counter 49.2
CCOc1ccc(-n2c(SCC(=O)Nc3ccccc3-c3ccccc3)nnc2-c2ccncc2)cc1	none (no result: HTRA1 inhibitor, TCR CD3 inh)
Cc1ccccc1CN1CCCCC(NC(=O)C2CCC2)C1=O (stereo unspecified)	none (no result: HTRA1 inhibitor, TCR CD3 inh)
O=C(c1ccccc1)N1CC[C@H]2[C@H](CCCN2Cc2cc(F)cc(F)c2)C1	none (no result: HTRA1 inhibitor, TCR CD3 inh)
O=C(O)CN1C(=O)/C(=C\c2ccc(OC(=O)c3ccco3)cc2)SC1=S	none
Cc1cccc(C2(c3cccc(C)c3)CC2C(=O)Nc2ccc([N+](=O)[O-])cc2O)c1 (stereo unspecified)	rCAG binder 49 | rCAG bind conf 52 | dCAG dye counter 22
Cc1ccccc1-c1cc(C(=O)Nc2sc(C(=O)OC(C)C)c(C)c2C#N)c2ccccc2n1	rCAG binder 46.6 | rCAG bind conf 62.1 | dCAG dye counter 28.4
C#CCNC(=O)C[C@@H]1C(=O)N(CC=C)/C2=C/CCCCC[C@]21C(=O)OCC	none (no result: HTRA1 inhibitor, TCR CD3 inh)
C=CCNc1nc(N)c(C(=C(C#N)C#N)c2ccc(Br)cc2)s1	rCAG binder 38.1 | rCAG bind conf inactive | dCAG dye counter 10.3
COc1ccc(C=NNC(=O)c2cc(-c3ccc(C)c(C)c3)n[nH]2)cc1OCc1ccccc1	none (no result: HTRA1 inhibitor, TCR CD3 inh)
COC(=O)[C@]12C[C@H](CC(=O)NCCc3ccccc3OC)C(=O)N(CCc3ccc(OC)c(OC)c3)C1=C[C@H](COCc1ccccc1)O[C@@H]2C	none (no result: HTRA1 inhibitor, TCR CD3 inh)
Cc1cc(C)cc(NS(=O)(=O)c2ccc(NC(=O)C3CCCCC3C(=O)O)cc2)c1 (stereo unspecified)	rCAG binder 35.7 | rCAG bind conf inactive | dCAG dye counter 4.8
CCn1cc(C(=O)N2CCN(Cc3ccc(C)cc3)CC2)c(=O)c2ccc(C)nc21	none (no result: HTRA1 inhibitor, TCR CD3 inh)
COc1cccc(C(c2c(C)[nH]n(-c3ccccc3)c2=O)c2c(C)[nH]n(-c3ccccc3)c2=O)c1OC	rCAG binder 54 | rCAG bind conf 42 | dCAG dye counter 14
CCOC(=O)CC[C@@]1(C(=O)OCC)C[C@@H](CC(=O)NCc2cccs2)C(=O)N2CCCC=C21	none (no result: HTRA1 inhibitor, TCR CD3 inh)
CC(C)(C)N=Cc1c(O)ccc2oc3c(c12)CCCC3	none
Nn1cc(-c2ccccc2)nc1SCC(=O)Nc1cccc(S(N)(=O)=O)c1	none
O=C1N(Cc2ccccc2)c2ccccc2C12CCCc1sc(CCc3ccccc3)nc12 (stereo unspecified)	none (no result: HTRA1 inhibitor, TCR CD3 inh)
c1ccc(-c2ccnc3nc(N4CCN(c5ccccc5)CC4)nn23)cc1	none
O=C(O)CN1C(=O)/C(=C\c2cccc(OCc3ccccc3F)c2)SC1=S	rCAG binder 83.8 | rCAG bind conf 75.4 | dCAG dye counter 36.7
Cc1oc(-c2ccccc2)cc1C(=O)Nc1cccc(/C=C\C(=O)O)c1	rCAG binder 40.5 | rCAG bind conf inactive | dCAG dye counter 5.7
CC(C)=CCc1c2c(c3occ(-c4ccc(O)c(O)c4)c(=O)c3c1O)C=CC(C)(C)O2	rCAG binder 47 | rCAG bind conf 43 | dCAG dye counter 28
O=C(O)c1cnn(-c2nc(-c3ccc(Cl)c(Cl)c3)cs2)c1C(F)(F)F	rCAG binder 64 | rCAG bind conf 44 | dCAG dye counter 9.5
CCOC(=O)CC[C@@H]1CC[C@]2(CCCN(C(=O)c3ccco3)C2)O1	none (no result: HTRA1 inhibitor, TCR CD3 inh)
CCCn1nc(C(=O)Nc2cc(S(=O)(=O)Nc3ccc(OC)cc3)ccc2O)c2ccccc2c1=O	rCAG binder 62 | rCAG bind conf 54 | dCAG dye counter 19
O=C(O)CSc1nc2sc3c(c2c(=O)n1Cc1ccccc1)CCCCC3	rCAG binder 53 | rCAG bind conf 54 | dCAG dye counter 17

From PubChem
